Test results published in ChEMBL document CHEMBL1123494, “Irreversible blockage of opioid receptor types by ester homologues of beta-funaltrexamine” (J Med Chem, 1986).
Values joined by “and” are separate entries in the source; they are usually repeats but may differ in a detail not shown here. Identical values can stand only once.

How the values were obtained:
[1] = target: T1, Opioid receptor (Mus musculus) (UniProt P42866+P32300+P33534); experiment: Compound was tested for agonist activity against opioid receptor in mouse vas deferens preparation at concentration of 1E-7 M; format: functional
T1 sequence (P32300 whole entry, looked up): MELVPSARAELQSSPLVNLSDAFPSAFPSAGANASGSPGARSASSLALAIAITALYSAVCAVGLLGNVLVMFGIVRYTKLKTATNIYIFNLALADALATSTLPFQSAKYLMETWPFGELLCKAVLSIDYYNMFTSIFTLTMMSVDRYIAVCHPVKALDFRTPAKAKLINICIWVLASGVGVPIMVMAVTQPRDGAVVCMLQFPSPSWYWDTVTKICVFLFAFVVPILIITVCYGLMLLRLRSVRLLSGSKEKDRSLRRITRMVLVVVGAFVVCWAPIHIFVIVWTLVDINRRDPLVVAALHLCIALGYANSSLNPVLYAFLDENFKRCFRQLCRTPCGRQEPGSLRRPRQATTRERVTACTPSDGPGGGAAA
T1 sequence (P33534 whole entry, looked up): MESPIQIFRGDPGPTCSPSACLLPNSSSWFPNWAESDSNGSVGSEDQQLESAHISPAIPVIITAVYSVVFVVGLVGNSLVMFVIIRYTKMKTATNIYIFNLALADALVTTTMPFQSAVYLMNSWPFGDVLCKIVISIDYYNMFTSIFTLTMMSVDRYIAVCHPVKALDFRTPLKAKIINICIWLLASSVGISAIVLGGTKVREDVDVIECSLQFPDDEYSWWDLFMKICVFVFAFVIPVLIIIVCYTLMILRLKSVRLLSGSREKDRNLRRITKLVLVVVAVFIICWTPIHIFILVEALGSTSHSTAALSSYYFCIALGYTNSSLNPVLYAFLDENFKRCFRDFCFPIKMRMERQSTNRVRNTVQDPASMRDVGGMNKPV
T1 sequence (P42866 whole entry, looked up): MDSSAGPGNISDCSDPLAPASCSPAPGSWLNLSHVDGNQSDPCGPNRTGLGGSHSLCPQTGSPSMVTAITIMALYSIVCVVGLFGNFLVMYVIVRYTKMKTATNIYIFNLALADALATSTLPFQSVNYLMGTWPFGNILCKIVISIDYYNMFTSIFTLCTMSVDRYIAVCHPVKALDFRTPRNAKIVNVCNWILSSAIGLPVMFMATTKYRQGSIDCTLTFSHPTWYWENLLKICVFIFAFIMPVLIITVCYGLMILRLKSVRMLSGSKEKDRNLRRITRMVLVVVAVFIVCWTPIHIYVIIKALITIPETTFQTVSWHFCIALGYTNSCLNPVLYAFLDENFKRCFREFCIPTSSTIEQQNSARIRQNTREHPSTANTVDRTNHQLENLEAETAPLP

[2] = target: T1, Opioid receptor (Mus musculus); experiment: Compound was tested for irreversible antagonist activity against opioid receptor in mouse vas deferens expressed as IC20 of morphine divided by the compound; format: functional, tissue-based
Outline: (§1)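 Mouse vas deferens incubated 30 min with 200 nM test ligand, then washed thoroughly (20 times). Morphine and DADLE dose-response curves were rerun in the same tissue. Ratio = agonist IC50 after treatment / control IC50 in that tissue. Where the standard agonist gave under 65% response after treatment, an IC20 was estimated from the plotted dose-response curve. Means of three determinations unless otherwise noted.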

[3] = system: Opioid receptors; mu/kappa/delta; experiment: Compound was tested for irreversible antagonist activity against opioid receptor in mouse vas deferens at a concentration of 20 nM expressed as IC50 of morphine divided by the compound; format: functional
Opioid receptor [4] = target: Opioid receptor (Rattus norvegicus, UniProt P33533+P34975+P33535); experiment: The compound was tested for binding affinity against opioid receptor in rat brain membranes, using [3H]dihydromorphine as the radioligand; format: cell membranes
Outline: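 Rat forebrain was homogenised in ice-cold 0.05 M Tris-HCl pH 7.4 and washed twice by centrifugation at 4 °C. It was preincubated 10 min at 37 °C, washed again and resuspended at 10 mg/mL. Triplicate tubes held 1 nM [3H]dihydromorphine and at least seven drug concentrations, incubated 40 min at room temperature, then vacuum-filtered. Nonspecific binding was set with 10⁻⁶ M naloxone. Values are mean ± SEM of three experiments.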

[5] = system: Opioid receptors; mu/kappa/delta; experiment: Compound was tested for irreversible antagonist activity against opioid receptor in mouse vas deferens expressed as IC50 of DADLE divided by the compound; format: functional, tissue-based; outline: as §1
[6] = system: Opioid receptors; mu/kappa/delta; experiment: Compound was tested for agonist potency against opioid receptor in guinea pig ileal longitudinal muscle expressed as IC50 of morphine divided by the compound; format: functional
[7] = target: T2, Opioid receptors; mu/kappa/delta (Homo sapiens) (UniProt P41145+P41143+P35372); experiment: Compound was tested for irreversible antagonist activity against opioid receptor in mouse vas deferens expressed as IC50 of morphine divided by the compound; format: functional, tissue-based; outline: as §1
T2 sequence (P35372 whole entry, looked up): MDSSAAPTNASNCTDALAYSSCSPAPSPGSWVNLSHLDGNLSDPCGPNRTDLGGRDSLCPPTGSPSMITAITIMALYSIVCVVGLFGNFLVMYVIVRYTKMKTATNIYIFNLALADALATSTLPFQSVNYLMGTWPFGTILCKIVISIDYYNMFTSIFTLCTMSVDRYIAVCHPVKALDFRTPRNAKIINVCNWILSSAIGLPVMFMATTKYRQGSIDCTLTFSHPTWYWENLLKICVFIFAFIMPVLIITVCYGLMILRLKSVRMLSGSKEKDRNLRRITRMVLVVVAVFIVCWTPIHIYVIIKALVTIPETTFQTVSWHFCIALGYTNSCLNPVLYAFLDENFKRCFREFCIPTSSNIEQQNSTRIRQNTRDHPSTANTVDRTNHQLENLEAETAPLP
T2 sequence (P41143 whole entry, looked up): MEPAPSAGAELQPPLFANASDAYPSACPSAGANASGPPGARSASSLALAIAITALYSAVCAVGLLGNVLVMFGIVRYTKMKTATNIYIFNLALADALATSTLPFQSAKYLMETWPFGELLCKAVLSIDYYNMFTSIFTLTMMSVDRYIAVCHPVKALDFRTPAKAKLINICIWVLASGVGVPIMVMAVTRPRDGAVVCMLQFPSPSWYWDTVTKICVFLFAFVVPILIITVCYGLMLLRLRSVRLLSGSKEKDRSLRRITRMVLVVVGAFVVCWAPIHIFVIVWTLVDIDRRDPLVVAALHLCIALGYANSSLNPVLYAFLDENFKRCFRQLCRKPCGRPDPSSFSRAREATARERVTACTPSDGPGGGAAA
T2 sequence (P41145 whole entry, looked up): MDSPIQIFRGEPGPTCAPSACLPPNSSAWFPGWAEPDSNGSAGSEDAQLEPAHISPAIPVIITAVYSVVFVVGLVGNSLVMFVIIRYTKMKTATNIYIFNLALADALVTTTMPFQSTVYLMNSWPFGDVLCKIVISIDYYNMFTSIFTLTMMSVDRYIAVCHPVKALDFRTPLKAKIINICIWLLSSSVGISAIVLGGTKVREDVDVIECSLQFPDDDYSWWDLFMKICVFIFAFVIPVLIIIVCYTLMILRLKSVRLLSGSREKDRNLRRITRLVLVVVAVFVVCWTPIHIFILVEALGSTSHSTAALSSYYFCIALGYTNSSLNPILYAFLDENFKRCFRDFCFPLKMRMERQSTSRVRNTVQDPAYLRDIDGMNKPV

Opioid receptor [8] = target: Opioid receptor (Mus musculus, UniProt P42866+P32300+P33534); experiment: Compound was tested for agonist activity against opioid receptor in mouse vas deferens preparation; format: functional
[9] = target: Opioid receptors; mu and delta (Mus musculus) (UniProt P42866+P32300); experiment: Irreversible antagonist activity against opioid receptor in mouse vas deferens at 200 nM relative to IC50 of nalorphine; format: functional, tissue-based
Opioid receptors; mu and delta (Mus musculus), sequence (P32300 whole entry, looked up): as the sequence (P32300 whole entry, looked up) above
Opioid receptors; mu and delta (Mus musculus), sequence (P42866 whole entry, looked up): as the sequence (P42866 whole entry, looked up) above

[10] = target: T2, Opioid receptors; mu/kappa/delta (Homo sapiens); experiment: Compound was tested for irreversible antagonist activity against opioid receptor in mouse vas deferens at a concentration of 200 nM, expressed as IC50 of nalorphine divided by the compound; format: functional
[11] = target: T2, Opioid receptors; mu/kappa/delta (Homo sapiens); experiment: Compound was tested for irreversible antagonist activity against opioid receptor in mouse vas deferens, expressed as IC50 of morphine divided by the compound; format: functional
Outline: (§2)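 Mouse vas deferens tissue incubated 30 min with test ligand at 200 nM, then washed thoroughly (20 times). Standard agonist (morphine or DADLE) IC50 redetermined and divided by control IC50 from the same tissue (treated/control ratio). Where the agonist gave under 65% response after treatment, an IC20 was estimated from the plotted dose-response curve. Means of three determinations unless otherwise noted.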

[12] = target: T2, Opioid receptors; mu/kappa/delta (Homo sapiens); experiment: Compound was tested for irreversible antagonist activity against opioid receptor in mouse vas deferens at a concentration of 20 nM, expressed as IC50 of nalorphine divided by the compound; format: functional
[13] = target: T2, Opioid receptors; mu/kappa/delta (Homo sapiens); experiment: Compound was tested for irreversible antagonist activity against opioid receptor in mouse vas deferens at a concentration of 20 nM, expressed as IC50 of morphine divided by the compound; format: functional
[14] = target: T2, Opioid receptors; mu/kappa/delta (Homo sapiens); experiment: Compound was tested for irreversible antagonist activity against opioid receptor in mouse vas deferens at a concentration of 100 nM, expressed as IC50 of morphine divided by the compound; format: functional
[15] = target: T2, Opioid receptors; mu/kappa/delta (Homo sapiens); experiment: Compound was tested for irreversible antagonist activity against opioid receptor in mouse vas deferens, expressed as IC50 of DADLE divided by compound; format: functional; outline: as §2
[16] = target: T2, Opioid receptors; mu/kappa/delta (Homo sapiens); experiment: Compound was tested for irreversible antagonist activity against opioid receptor in mouse vas deferens expressed as IC50 of morphine divided by the compound (experiment. 2); format: functional, tissue-based; outline: as §1
[17] = target: T2, Opioid receptors; mu/kappa/delta (Homo sapiens); experiment: Compound was tested for irreversible antagonist activity against opioid receptor in mouse vas deferens expressed as IC50 of morphine divided by the compound (experiment 1); format: functional, tissue-based; outline: as §1
Mus musculus = organism: Mus musculus; experiment: Compound was tested for partial agonism in presence of morphine at conc. of 3 e-5; format: functional

Compound | inhibition [1] [%] | IC20 [2] [nM] | Ratio [3] | IC50 (Opioid receptor [4]) [nM] | Ratio [5] | Potency ratio [6] | Ratio [7] | IC50 (Opioid receptor [8]) [nM] | Ratio [9] | Ratio [10] | Ratio [11] | Ratio [12] | Ratio [13] | Ratio [14] | Ratio [15] | Ratio [16] | Ratio [17] | Activity (Mus musculus) [%]
O=C(/C=C/C(=O)OCc1ccccc1)N[C@@H]1CC[C@@]2(O)C3Cc4ccc(O)c5c4C2(CCN3CC2CC2)[C@H]1O5 (some centres not stated) | 57 | 400 | 6.33 and 5.85 | 0.3 | 1.39 | 1.41 |  |  |  |  |  |  |  |  |  |  |  | 
CCCCOC(=O)/C=C/C(=O)N[C@@H]1CC[C@@]2(O)C3Cc4ccc(O)c5c4C2(CCN3CC2CC2)[C@H]1O5 (some centres not stated) |  |  | 5.05 and 4.42 | 1.65 | 1.75 | 66.1 | 10 | 7 |  |  |  |  |  |  |  |  |  | 
CCOC(=O)/C=C/C(=O)N[C@@H]1CC[C@@]2(O)C3Cc4ccc(O)c5c4C2(CCN3CC2CC2)[C@H]1O5 (some centres not stated) |  |  | 1.75 and 2.22 | 0.64 | 1.24 | 16.1 | 2.53 | 13 | 1.67 | 2.06 |  |  |  |  |  |  |  | 
COC(=O)/C=C/C(=O)N[C@@H]1CC[C@@]2(O)[C@H]3Cc4ccc(O)c5c4[C@@]2(CCN3CC2CC2)[C@H]1O5 |  |  |  | 1.03 |  | 5 |  | 82 |  |  | 10.6 | 1.2 | 6 | 12 | 1.1 |  |  | 
O=C(/C=C/C(=O)OCCc1ccccc1)N[C@@H]1CC[C@@]2(O)C3Cc4ccc(O)c5c4C2(CCN3CC2CC2)[C@H]1O5 (some centres not stated) |  |  | 4.84 and 2.88 | 0.015 | 3.73 | 10.4 |  | 70.1 |  |  |  |  |  |  |  | 24.4 | 64.7 | 
CCCOC(=O)/C=C/C(=O)N[C@@H]1CC[C@@]2(O)C3Cc4ccc(O)c5c4C2(CCN3CC2CC2)[C@H]1O5 (some centres not stated) |  | 200 | 2.46 and 1.69 | 1.56 | 1.52 | 147 |  | 21 |  |  |  |  |  |  |  |  |  | 56
